{"data": "Assay results pooled from the literature", "observed": "metabolic stability", "species": "human", "sample": "liver microsomes", "note": "Lines come from different studies, so protocols differ."}
{"Compound": "CC1(C)NC(=O)N(c2cc(C(F)(F)F)c(F)cc2C#N)C1=O", "microsomal CLint": "< 7 µL/min/mg"}
{"Compound": "CN(C)CCOc1ccc2c(=O)c3c([nH]c2c1)CCCC3", "concentration": "1 µM", "pH": "pH 7.4", "microsomal CLint": "8.08 µL/min/mg"}
{"Compound": "CCS(=O)(=O)N1CCC2(CC1)NC(=O)N(c1ccc(F)c(C(F)(F)F)c1)C2=O", "microsomal CLint": "< 7 µL/min/mg"}
{"Compound": "O=c1c2ccccc2[nH]c2cc(Oc3ccc(OC(F)(F)F)cc3)ccc12", "concentration": "1 µM", "pH": "pH 7.4", "microsomal CLint": "20.9 µL/min/mg"}
{"Compound": "N#Cc1ccc(-c2csc(CNC(=O)[C@H]3CCCN(C(=O)N4CCCO4)C3)n2)cc1", "concentration": "0.5 µM", "microsomal CLint": "112 µL/min/mg"}
{"Compound": "Cc1ccc(N(C)c2ccc(NC(=O)CN(C)c3ccccc3N3CCCC3=O)cn2)cc1", "microsomal CLint": "216 µL/min/mg"}
{"Compound": "CC1(C)NC(=O)N(c2ccc(F)c(F)c2)C1=O", "microsomal CLint": "< 7 µL/min/mg"}
{"Compound": "Cc1ccc(N(C)c2ccc(NC(=O)CN(C)c3cccnc3N3CCCC3=O)cc2)cc1", "microsomal CLint": "222 µL/min/mg"}
{"Compound": "CCOc1ccc(Nc2c3c(nc4ccccc24)CCC3)cc1", "concentration": "0.5 µM", "microsomal CLint": "37 µL/min/mg"}
{"Compound": "Cc1cc(N2C(=O)NC(C)(C)C2=O)cc(C(F)(F)F)n1", "microsomal CLint": "< 7 µL/min/mg"}
{"Compound": "O=c1c2ccc(OCc3cccc(OC(F)(F)F)c3)cc2[nH]c2cc(F)cc(Cl)c12", "concentration": "1 µM", "pH": "pH 7.4", "microsomal CLint": "22.5 µL/min/mg"}
{"Compound": "Cc1[nH]c(C)c(S(=O)(=O)Nc2ccc(C(F)(F)F)c(Cl)c2Cl)c1C(=O)N1CCC(F)(F)C1", "microsomal CLint": "7.4 µL/min/mg"}
{"Compound": "Cc1ccc(Oc2ccc(NC(=O)CNc3ccccc3-n3cncn3)cc2)cc1", "microsomal CLint": "98 µL/min/mg"}
{"Compound": "O=c1c2ccc(Oc3ccc(OC(F)(F)F)cc3)cc2[nH]c2ccc(F)c(Cl)c12", "concentration": "1 µM", "pH": "pH 7.4", "microsomal CLint": "7.54 µL/min/mg"}
{"Compound": "CC1(C)NC(=O)N(c2ccc3c(c2)OC(F)(F)O3)C1=O", "microsomal CLint": "< 7 µL/min/mg"}
{"Compound": "C#C[C@]1(OC(C)=O)CC[C@H]2[C@@H]3CCC4=CC(=NO)CC[C@@H]4[C@H]3CC[C@@]21CC (mixture of isomers)", "microsomal CLint": "70.1 µL/min/mg"}
{"Compound": "Cc1ccc(Oc2ccc(NC(=O)CNc3ccccc3N3CCCC3=O)cc2)cc1", "microsomal CLint": "102 µL/min/mg"}
{"Compound": "CCCCCCOc1ccc2c(=O)c3c([nH]c2c1)CCCC3", "concentration": "1 µM", "pH": "pH 7.4", "microsomal CLint": "92.2 µL/min/mg"}
{"Compound": "CC(C)N(c1ccc(Cl)c(F)c1)c1ccc(NC(=O)CN(C)c2ccccc2N2CCCC2=O)cn1", "microsomal CLint": "287 µL/min/mg"}
{"Compound": "O=C1NC2(CCS(=O)(=O)CC2)C(=O)N1c1ccc(F)c(C(F)(F)F)c1", "microsomal CLint": "< 7 µL/min/mg"}
{"Compound": "CCN(c1ccc(C)cc1)c1ccc(NC(=O)CN(C)c2ccccc2N2CCCC2=O)cn1", "microsomal CLint": "408 µL/min/mg"}
{"Compound": "Cc1ccc(Nc2cnnc3ccc(-c4ccc(N5CCN(C)CC5)cc4)cc23)cn1", "microsomal CLint": "36 µL/min/mg"}
{"Compound": "O=c1c2c([nH]c3cc(Oc4ccc(OC(F)(F)F)cc4)c(F)cc13)CCCC2", "concentration": "1 µM", "pH": "pH 7.4", "microsomal CLint": "72.5 µL/min/mg"}
{"Compound": "CC(C)NCCOCC(=O)N1CCC[C@H](C(=O)NCc2nc(-c3ccc(C(F)(F)F)cc3)cs2)C1", "concentration": "0.5 µM", "microsomal CLint": "13 µL/min/mg"}
{"Compound": "Cc1cc2c(C(=O)O)cccc2n1-c1nc2c(c(NCc3ccccc3)n1)CCCN2", "concentration": "1 µM", "pH": "pH 7.4", "microsomal CLint": "9.07 µL/min/mg"}
{"Compound": "CC1(C(F)F)NC(=O)N(c2ccc(F)c(C(F)(F)F)c2)C1=O (centres unmarked)", "microsomal CLint": "< 7 µL/min/mg"}
{"Compound": "O=c1c2ccc(OCc3cccc(C(F)(F)F)c3)cc2[nH]c2ccc(Cl)c(F)c12", "concentration": "1 µM", "pH": "pH 7.4", "microsomal CLint": "2.73 µL/min/mg"}
{"Compound": "CCCCCCCCCCCCCCCC(=O)NCCOC(=O)C[C@@H](CN)CC(C)C", "concentration": "1 µM", "pH": "pH 7.4", "microsomal CLint": "22.9 µL/min/mg"}
{"Compound": "CC1(C)NC(=O)N(c2ccc(F)c(OC(F)(F)F)c2)C1=O", "microsomal CLint": "< 7 µL/min/mg"}
{"Compound": "O=C(NCc1nc(-c2ccccc2)cs1)[C@H]1CCCN(C(=O)[C@@H]2CCCO2)C1", "concentration": "0.5 µM", "microsomal CLint": "36 µL/min/mg"}
{"Compound": "COc1cnc(Nc2cnnc3ccc(-c4ccc(N5CCN(C)CC5)cc4)cc23)nc1", "microsomal CLint": "93 µL/min/mg"}
{"Compound": "COCC(=O)N1CCC[C@H](C(=O)NCc2nc(-c3cccnc3)cs2)C1", "concentration": "0.5 µM", "microsomal CLint": "< 7 µL/min/mg"}
{"Compound": "COc1cc(NC(=O)Cn2ccc3ccc(-c4cnn(C)c4)cc32)cc(OC)c1OC", "microsomal CLint": "62 µL/min/mg"}
{"Compound": "CCONC(=O)N1CCC[C@H](C(=O)N[C@H](C)c2nc(-c3ccc(C#N)cc3)cs2)C1", "concentration": "0.5 µM", "microsomal CLint": "17 µL/min/mg"}
{"Compound": "O=C(N1CCCCC1)C12CC(c3ccccc3)(C1)C2", "concentration": "2 µM", "pH": "pH 7.4", "microsomal CLint": "24 µL/min/mg"}
{"Compound": "NCCCOCC(=O)N1CCC[C@H](C(=O)NCc2nc(-c3ccc(C4CC4)cc3)cs2)C1", "concentration": "0.5 µM", "microsomal CLint": "11 µL/min/mg"}
{"Compound": "Cc1ccc(Oc2ccc(NC(=O)CN(C)c3ccccc3N3CCCC3=O)cc2)cc1", "microsomal CLint": "383 µL/min/mg"}
{"Compound": "O=C(NCc1nc(-c2ccccc2)cs1)[C@H]1CCCN(C(=O)COCC2CC2)C1", "concentration": "0.5 µM", "microsomal CLint": "102 µL/min/mg"}
{"Compound": "Cc1ccc(N(C)c2ccc(NC(=O)CN(C)c3ccccc3N3CCCC3=O)cc2)cc1", "microsomal CLint": "347 µL/min/mg"}
{"Compound": "O=c1c2ccc(Oc3cccc(OC(F)(F)F)c3)cc2[nH]c2cc(Cl)cc(F)c12", "concentration": "1 µM", "pH": "pH 7.4", "microsomal CLint": "2.96 µL/min/mg"}
{"Compound": "C[C@H]1[C@@H](C(=O)NCc2nc(-c3ccc(C#N)cc3)cs2)CCCN1C(=O)[C@H]1CCC(=O)O1", "concentration": "0.5 µM", "microsomal CLint": "8 µL/min/mg"}
